Measured values: PMC5621377 (Clinical cancer research : an official journal of the …, 2016)

System: patients with Rb+ advanced solid tumors or lymphomas
Assay: Safety assessments, adverse events
Assay type: in vivo, human
Outline: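 Oral test compound given daily 3-weeks-on/1-week-off in 28-day cycles, with doses escalated by a Bayesian logistic regression model with overdose control. Safety assessments, including ECGs, were done at baseline and at regular intervals. AEs were graded by CTCAE v4.0 and classed as suspected related to treatment. All patients dosed at least once were included; summaries were descriptive per dose level.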

[1] = 400 mg 3-weeks-on/1-week-off, n = 5
[2] = 600 mg 3-weeks-on/1-week-off, n = 67
[3] = 600 mg continuous dosing, n = 7
[4] = 750 mg 3-weeks-on/1-week-off, n = 14
[5] = 900 mg 3-weeks-on/1-week-off, n = 13
[6] = 1,200 mg 3-weeks-on/1-week-off, n = 3
[7] = RDE 600 mg/day 3-weeks-on/1-week-off
[8] = of 67 patients treated at the RDE

CN(C)C(=O)c1cc2cnc(Nc3ccc(N4CCNCC4)cn3)nc2n1C1CCCC1 [ribociclib]
Nausea, Grade All, AE suspected related to study treatment [1]: 1 (20) n (%)
Neutropenia, Grade 3/4, AE suspected related to study treatment [1]: 1 (20) n (%)
Neutropenia, Grade All, AE suspected related to study treatment [1]: 2 (40) n (%)
Thrombocytopenia, Grade 3/4, AE suspected related to study treatment [1]: 0 n (%)
Thrombocytopenia, Grade All, AE suspected related to study treatment [1]: 1 (20) n (%)
Vomiting, Grade 3/4, AE suspected related to study treatment [1]: 0 n (%)
Vomiting, Grade All, AE suspected related to study treatment [1]: 2 (40) n (%)
Anemia, Grade 3/4, AE suspected related to study treatment [2]: 2 (3) n (%)
Anemia, Grade All, AE suspected related to study treatment [2]: 19 (28) n (%)
Appetite decreased, Grade 3/4, AE suspected related to study treatment [2]: 0 n (%)
Appetite decreased, Grade All, AE suspected related to study treatment [2]: 5 (7) n (%)
Blood creatinine increased, Grade 3/4, AE suspected related to study treatment [2]: 0 n (%)
Blood creatinine increased, Grade All, AE suspected related to study treatment [2]: 4 (6) n (%)
Diarrhea, Grade 3/4, AE suspected related to study treatment [2]: 2 (3) n (%)
Diarrhea, Grade All, AE suspected related to study treatment [2]: 18 (27) n (%)
Fatigue, Grade 3/4, AE suspected related to study treatment [2]: 2 (3) n (%)
Fatigue, Grade All, AE suspected related to study treatment [2]: 22 (33) n (%)
Leukopenia, Grade 3/4, AE suspected related to study treatment [2]: 13 (19) n (%)
Leukopenia, Grade All, AE suspected related to study treatment [2]: 31 (46) n (%)
Lymphopenia, Grade 3/4, AE suspected related to study treatment [2]: 12 (18) n (%)
Lymphopenia, Grade All, AE suspected related to study treatment [2]: 15 (22) n (%)
Nausea, Grade 3/4, AE suspected related to study treatment [2]: 1 (1) n (%)
Nausea, Grade All, AE suspected related to study treatment [2]: 30 (45) n (%)
Neutropenia, Grade 3/4, AE suspected related to study treatment [2]: 19 (28) n (%)
Neutropenia, Grade All, AE suspected related to study treatment [2]: 31 (46) n (%)
Thrombocytopenia, Grade 3/4, AE suspected related to study treatment [2]: 6 (9) n (%)
Thrombocytopenia, Grade All, AE suspected related to study treatment [2]: 23 (34) n (%)
Vomiting, Grade 3/4, AE suspected related to study treatment [2]: 0 n (%)
Vomiting, Grade All, AE suspected related to study treatment [2]: 17 (25) n (%)
Anemia, Grade 3/4, AE suspected related to study treatment [3]: 0 n (%)
Anemia, Grade All, AE suspected related to study treatment [3]: 2 (29) n (%)
Appetite decreased, Grade 3/4, AE suspected related to study treatment [3]: 0 n (%)
Appetite decreased, Grade All, AE suspected related to study treatment [3]: 0 n (%)
Blood creatinine increased, Grade 3/4, AE suspected related to study treatment [3]: 0 n (%)
Blood creatinine increased, Grade All, AE suspected related to study treatment [3]: 1 (14) n (%)
Diarrhea, Grade 3/4, AE suspected related to study treatment [3]: 0 n (%)
Diarrhea, Grade All, AE suspected related to study treatment [3]: 0 n (%)
Fatigue, Grade 3/4, AE suspected related to study treatment [3]: 1 (14) n (%)
Fatigue, Grade All, AE suspected related to study treatment [3]: 5 (71) n (%)
Leukopenia, Grade 3/4, AE suspected related to study treatment [3]: 5 (71) n (%)
Leukopenia, Grade All, AE suspected related to study treatment [3]: 6 (86) n (%)
Lymphopenia, Grade 3/4, AE suspected related to study treatment [3]: 2 (29) n (%)
Lymphopenia, Grade All, AE suspected related to study treatment [3]: 3 (43) n (%)
Nausea, Grade 3/4, AE suspected related to study treatment [3]: 0 n (%)
Nausea, Grade All, AE suspected related to study treatment [3]: 3 (43) n (%)
Neutropenia, Grade 3/4, AE suspected related to study treatment [3]: 5 (71) n (%)
Neutropenia, Grade All, AE suspected related to study treatment [3]: 6 (86) n (%)
Thrombocytopenia, Grade 3/4, AE suspected related to study treatment [3]: 0 n (%)
Thrombocytopenia, Grade All, AE suspected related to study treatment [3]: 2 (29) n (%)
Vomiting, Grade 3/4, AE suspected related to study treatment [3]: 0 n (%)
Vomiting, Grade All, AE suspected related to study treatment [3]: 2 (29) n (%)
patients with asymptomatic QTcF prolongation (600 mg/day (RDE)): 9%
Anemia, Grade 3/4, AE suspected related to study treatment [4]: 1 (7) n (%)
Anemia, Grade All, AE suspected related to study treatment [4]: 3 (21) n (%)
Appetite decreased, Grade 3/4, AE suspected related to study treatment [4]: 0 n (%)
Appetite decreased, Grade All, AE suspected related to study treatment [4]: 3 (21) n (%)
Blood creatinine increased, Grade 3/4, AE suspected related to study treatment [4]: 0 n (%)
Blood creatinine increased, Grade All, AE suspected related to study treatment [4]: 3 (21) n (%)
Diarrhea, Grade 3/4, AE suspected related to study treatment [4]: 0 n (%)
Diarrhea, Grade All, AE suspected related to study treatment [4]: 4 (29) n (%)
Fatigue, Grade 3/4, AE suspected related to study treatment [4]: 0 n (%)
Fatigue, Grade All, AE suspected related to study treatment [4]: 5 (36) n (%)
Leukopenia, Grade 3/4, AE suspected related to study treatment [4]: 0 n (%)
Leukopenia, Grade All, AE suspected related to study treatment [4]: 6 (43) n (%)
Lymphopenia, Grade 3/4, AE suspected related to study treatment [4]: 1 (7) n (%)
Lymphopenia, Grade All, AE suspected related to study treatment [4]: 6 (43) n (%)
Nausea, Grade 3/4, AE suspected related to study treatment [4]: 1 (7) n (%)
Nausea, Grade All, AE suspected related to study treatment [4]: 8 (57) n (%)
Neutropenia, Grade 3/4, AE suspected related to study treatment [4]: 5 (36) n (%)
Neutropenia, Grade All, AE suspected related to study treatment [4]: 8 (57) n (%)
Thrombocytopenia, Grade 3/4, AE suspected related to study treatment [4]: 3 (21) n (%)
Thrombocytopenia, Grade All, AE suspected related to study treatment [4]: 5 (36) n (%)
Vomiting, Grade 3/4, AE suspected related to study treatment [4]: 0 n (%)
Vomiting, Grade All, AE suspected related to study treatment [4]: 4 (29) n (%)
Anemia, Grade 3/4, AE suspected related to study treatment [5]: 0 n (%)
Anemia, Grade All, AE suspected related to study treatment [5]: 3 (23) n (%)
Appetite decreased, Grade 3/4, AE suspected related to study treatment [5]: 0 n (%)
Appetite decreased, Grade All, AE suspected related to study treatment [5]: 1 (8) n (%)
Blood creatinine increased, Grade 3/4, AE suspected related to study treatment [5]: 0 n (%)
Blood creatinine increased, Grade All, AE suspected related to study treatment [5]: 2 (15) n (%)
Diarrhea, Grade 3/4, AE suspected related to study treatment [5]: 0 n (%)
Diarrhea, Grade All, AE suspected related to study treatment [5]: 5 (39) n (%)
Fatigue, Grade 3/4, AE suspected related to study treatment [5]: 0 n (%)
Fatigue, Grade All, AE suspected related to study treatment [5]: 10 (77) n (%)
Leukopenia, Grade 3/4, AE suspected related to study treatment [5]: 4 (31) n (%)
Leukopenia, Grade All, AE suspected related to study treatment [5]: 9 (69) n (%)
Lymphopenia, Grade 3/4, AE suspected related to study treatment [5]: 4 (31) n (%)
Lymphopenia, Grade All, AE suspected related to study treatment [5]: 4 (31) n (%)
Nausea, Grade 3/4, AE suspected related to study treatment [5]: 0 n (%)
Nausea, Grade All, AE suspected related to study treatment [5]: 6 (46) n (%)
Neutropenia, Grade 3/4, AE suspected related to study treatment [5]: 5 (39) n (%)
Neutropenia, Grade All, AE suspected related to study treatment [5]: 9 (69) n (%)
Thrombocytopenia, Grade 3/4, AE suspected related to study treatment [5]: 0 n (%)
Thrombocytopenia, Grade All, AE suspected related to study treatment [5]: 6 (46) n (%)
Vomiting, Grade 3/4, AE suspected related to study treatment [5]: 0 n (%)
Vomiting, Grade All, AE suspected related to study treatment [5]: 3 (23) n (%)
Anemia, Grade 3/4, AE suspected related to study treatment [6]: 1 (33) n (%)
Anemia, Grade All, AE suspected related to study treatment [6]: 3 (100) n (%)
Appetite decreased, Grade 3/4, AE suspected related to study treatment [6]: 0 n (%)
Appetite decreased, Grade All, AE suspected related to study treatment [6]: 0 n (%)
Blood creatinine increased, Grade 3/4, AE suspected related to study treatment [6]: 0 n (%)
Blood creatinine increased, Grade All, AE suspected related to study treatment [6]: 0 n (%)
Diarrhea, Grade 3/4, AE suspected related to study treatment [6]: 0 n (%)
Diarrhea, Grade All, AE suspected related to study treatment [6]: 2 (67) n (%)
Fatigue, Grade 3/4, AE suspected related to study treatment [6]: 0 n (%)
Fatigue, Grade All, AE suspected related to study treatment [6]: 3 (100) n (%)
Leukopenia, Grade 3/4, AE suspected related to study treatment [6]: 0 n (%)
Leukopenia, Grade All, AE suspected related to study treatment [6]: 0 n (%)
Lymphopenia, Grade 3/4, AE suspected related to study treatment [6]: 0 n (%)
Lymphopenia, Grade All, AE suspected related to study treatment [6]: 0 n (%)
Nausea, Grade 3/4, AE suspected related to study treatment [6]: 0 n (%)
Nausea, Grade All, AE suspected related to study treatment [6]: 3 (100) n (%)
Neutropenia, Grade 3/4, AE suspected related to study treatment [6]: 1 (33) n (%)
Neutropenia, Grade All, AE suspected related to study treatment [6]: 2 (67) n (%)
Thrombocytopenia, Grade 3/4, AE suspected related to study treatment [6]: 1 (33) n (%)
Thrombocytopenia, Grade All, AE suspected related to study treatment [6]: 2 (67) n (%)
Vomiting, Grade 3/4, AE suspected related to study treatment [6]: 0 n (%)
Vomiting, Grade All, AE suspected related to study treatment [6]: 3 (100) n (%)
Anemia, Grade 3/4, AE suspected related to study treatment (All doses, N = 132): 4 (3) n (%)
Anemia, Grade All, AE suspected related to study treatment (All doses, N = 132): 34 (26) n (%)
Appetite decreased, Grade 3/4, AE suspected related to study treatment (All doses, N = 132): 0 n (%)
Appetite decreased, Grade All, AE suspected related to study treatment (All doses, N = 132): 13 (10) n (%)
Blood creatinine increased, Grade 3/4, AE suspected related to study treatment (All doses, N = 132): 0 n (%)
Blood creatinine increased, Grade All, AE suspected related to study treatment (All doses, N = 132): 14 (11) n (%)
Diarrhea, Grade 3/4, AE suspected related to study treatment (All doses, N = 132): 2 (2) n (%)
Diarrhea, Grade All, AE suspected related to study treatment (All doses, N = 132): 31 (23) n (%)
Fatigue, Grade 3/4, AE suspected related to study treatment (All doses, N = 132): 3 (2) n (%)
Fatigue, Grade All, AE suspected related to study treatment (All doses, N = 132): 59 (45) n (%)
Leukopenia, Grade 3/4, AE suspected related to study treatment (All doses, N = 132): 22 (17) n (%)
Leukopenia, Grade All, AE suspected related to study treatment (All doses, N = 132): 57 (43) n (%)
Lymphopenia, Grade 3/4, AE suspected related to study treatment (All doses, N = 132): 21 (16) n (%)
Lymphopenia, Grade All, AE suspected related to study treatment (All doses, N = 132): 32 (24) n (%)
Nausea, Grade 3/4, AE suspected related to study treatment (All doses, N = 132): 2 (2) n (%)
Nausea, Grade All, AE suspected related to study treatment (All doses, N = 132): 56 (42) n (%)
Neutropenia, Grade 3/4, AE suspected related to study treatment (All doses, N = 132): 36 (27) n (%)
Neutropenia, Grade All, AE suspected related to study treatment (All doses, N = 132): 60 (46) n (%)
Thrombocytopenia, Grade 3/4, AE suspected related to study treatment (All doses, N = 132): 10 (8) n (%)
Thrombocytopenia, Grade All, AE suspected related to study treatment (All doses, N = 132): 40 (30) n (%)
Vomiting, Grade 3/4, AE suspected related to study treatment (All doses, N = 132): 0 n (%)
Vomiting, Grade All, AE suspected related to study treatment (All doses, N = 132): 34 (26) n (%)
grade 3/4 neutropenia [7]: 28%
grade 3/4 thrombocytopenia [7]: 9%
treatment-related fatigue, grade 3/4 (all 132 patients): 2%
treatment-related nausea, grade 3/4 (all 132 patients): 2%
treatment-related neutropenia, all-grade (all 132 patients): 46%
clinically significant arrhythmias (all patients): No clinically significant arrhythmias were observed
patients requiring dose reduction to 400 mg/day [8]: 16
patients with dose interruption without reduction [8]: 13
